Screening results (PubChem BioAssay)
TRPC4 PAM: positive allosteric modulators of TRPC4, primary screen, cell-based, mouse TRPC4beta, HEK293 mu-opioid, Fluo-4 calcium | Short transient receptor potential channel 4 (Mus musculus), Q9QUQ5 | DAMGO EC20, Fluo-4 Ca2+ flux; hits give high values | B-score at 10 µM | actives 0.42% (n = 310,000) | AID 2227, 2009;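 active = B-score of calcium response area above 5 SD of library B-scores, with initial fluorescence ratio within 5 SD of library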;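 also: B-score of integrated fluorescence ratio over time as area under calcium response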
TRPC4 block: inhibitors of mouse TRPC4 channel, primary screen, Fluo4 calcium, HEK293 TRPC4beta/mu-opioid cells. DAMGO-evoked Fluo4 calcium flux; hits give low values. B-score at 10 µM. actives 0.39% (n = 300,000). AID 2247, 2010;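 active = B-score over 3 SD under the library average, no early fluorescence shift, positive overall ratio signal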
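Material: HEK293 cells with stable TRPC4beta plus mu-opioid receptor expression; probe or stimulus: DAMGO in two steps, submaximal then maximal; technique: Fluo4 calcium fluorescence by kinetic imaging, 5 s 1 Hz baseline; measure: integrated fluorescence ratio relative to baseline, converted to per-well B score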
TRPC6 activator: mouse TRPC6 channel activators, primary screen, cell-based, HEK293, membrane potential dye. Short transient receptor potential channel 6 (Mus musculus), Q61143. HEK293-TRPC6 membrane potential dye fluorescence; hits give high values. B-score at 10 µM. actives 0.13% (n = 310,000). AID 2550, 2010;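 active = B-score of the integrated fluorescence ratio above library mean plus 3 SD, and starting fluorescence ratio within library mean plus 5 SD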;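 also: higher score means more depolarization so channel activation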
Target sequence (Q61143 whole entry, looked up): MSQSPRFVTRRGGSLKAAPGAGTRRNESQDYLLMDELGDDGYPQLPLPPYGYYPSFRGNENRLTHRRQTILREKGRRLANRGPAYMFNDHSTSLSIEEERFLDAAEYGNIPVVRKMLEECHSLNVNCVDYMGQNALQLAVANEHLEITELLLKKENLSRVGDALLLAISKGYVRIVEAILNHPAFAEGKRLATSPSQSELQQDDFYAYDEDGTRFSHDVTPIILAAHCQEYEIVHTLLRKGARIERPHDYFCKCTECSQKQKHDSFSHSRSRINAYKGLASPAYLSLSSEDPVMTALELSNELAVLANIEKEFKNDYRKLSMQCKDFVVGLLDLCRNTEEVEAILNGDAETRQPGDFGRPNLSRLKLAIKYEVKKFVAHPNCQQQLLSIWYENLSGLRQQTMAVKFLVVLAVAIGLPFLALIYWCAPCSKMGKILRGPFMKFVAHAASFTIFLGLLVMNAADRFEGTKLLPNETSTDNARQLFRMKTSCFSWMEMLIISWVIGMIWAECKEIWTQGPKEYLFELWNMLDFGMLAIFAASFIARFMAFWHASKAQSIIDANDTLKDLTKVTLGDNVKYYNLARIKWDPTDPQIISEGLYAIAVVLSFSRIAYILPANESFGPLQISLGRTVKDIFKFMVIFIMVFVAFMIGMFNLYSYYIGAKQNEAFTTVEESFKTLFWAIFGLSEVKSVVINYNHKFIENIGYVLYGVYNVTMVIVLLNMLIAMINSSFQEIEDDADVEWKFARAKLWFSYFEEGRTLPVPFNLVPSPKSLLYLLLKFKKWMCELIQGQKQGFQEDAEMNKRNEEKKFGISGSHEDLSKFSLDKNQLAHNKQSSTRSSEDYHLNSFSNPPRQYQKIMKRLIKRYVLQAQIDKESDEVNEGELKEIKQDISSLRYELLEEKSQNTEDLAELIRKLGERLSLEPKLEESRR
TRPC6 inhibitor: mouse TRPC6 channel inhibitors, primary screen, cell-based, HEK293, membrane potential dye | B-score at 10 µM | ACh-evoked depolarization; hits give low values | actives 1.1% (n = 310,000) | AID 2553, 2010;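 active = B-score under library mean minus 3 SD, initial fluorescence not abnormally high, positive integrated signal ratio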;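 also: B-score derived from integrated fluorescence ratio over the kinetic read; more negative B-score means stronger inhibition of depolarization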
TRPC4 agonist: activators of mouse TRPC4 channel, primary screen, Fluo4 calcium, HEK293 TRPC4beta/mu-opioid cells | Short transient receptor potential channel 4 (Mus musculus), Q9QUQ5 | Fluo4 calcium fluorescence; hits give high values | B-score at 10 µM | actives 0.49% (n = 310,000);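 active = B-score above 5 SD of library B-scores, and initial fluorescence ratio not above library mean plus 5 SD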;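 also: positive B-score marks a calcium rise read as TRPC4 activation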
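System: HEK293 cells stably co-expressing mouse TRPC4beta and mu-opioid receptor; Schedule: Fluo4 dye loading 45 min at room temperature, 110 s recording; Detection: Fluo4 fluorescence, kinetic; Evaluation: B-scored integrated calcium fluorescence ratio; Controls: buffer (low) and maximal DAMGO (high).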
TRPC4 spec 2: second selectivity test of TRPC6 inhibitors: effect on mouse TRPC4 | shares compounds with TRPC6 inhibitor | HEK293 TRPC4/MOR, membrane potential dye fluorescence; channel activated by saturating DAMGO dose | inhibition, % at 10 µM | actives 42% (n = 920) | AID 2776;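 active = compounds whose fluorescence signal differed from control wells by over 3 SD, either direction, in both duplicate plates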
TRPC4 spec: mouse TRPC4 modulation by TRPC6 hits, confirmation, selectivity assay for TRPC6 inhibitor project, cell-based, HEK293 TRPC4/mu-opioid, membrane potential dye; membrane potential fluorescence; actives 61% (n = 920); activity change, negative = inhibition, % at 10 µM; AID 2777, 2010; shares compounds with TRPC6 inhibitor;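 active = rise or fall in signal beyond 3 SD of buffer-only wells in both replicate plates, either sign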;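 also: integrated kinetic ratio of fluorescence range over baseline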
HEK293 MPD ctr 2-1: nonspecific membrane potential effects, parental HEK293, confirmation, counter-screen for TRPC6 inhibitor project, cell-based, second counter screen | shares compounds with TRPC6 inhibitor | signal change vs control, % at 10 µM | parental HEK293 membrane potential dye fluorescence; maximal acetylcholine challenge after compound addition | actives 31% (n = 920);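 active = membrane potential signal moving either way by over 3 SD of the maximum-effect control, in both duplicate plates, meaning non-specific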
HEK293 MPD ctr-1: membrane potential modulation in parental HEK293, confirmation, counter-screen for TRPC6 inhibitor project, cell-based. shares compounds with TRPC6 inhibitor. parental HEK293 membrane potential dye fluorescence. membrane potential signal change, % at 10 µM. actives 60% (n = 920). AID 2780, 2010;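 active = membrane potential signal shifting up or down by more than 3 SD of buffer-only wells, on both duplicate plates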
HEK293 MPD ctr-2: parental HEK293 membrane potential modulation, confirmation, counter-screen for TRPC6 modulator project, cell-based; shares compounds with TRPC6 inhibitor; membrane potential dye fluorescence; membrane potential signal change, % at 10 µM; actives 51% (n = 2,400);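 active = membrane potential signal moves up or down beyond 5 SD from buffer-only wells, on both duplicate plates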
HEK293 MPD ctr 2-2: parental HEK293 nonspecific activity of TRPC6 modulators, second screen. shares compounds with TRPC6 inhibitor. membrane potential dye fluorescence; after compound, maximal acetylcholine stimulation. inhibition, % at 10 µM. actives 14% (n = 2,400). AID 488926;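 active = membrane potential signal drops by more than 5 SD from the mean control signal, in both duplicate plates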;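 also: plate controls were acetylcholine ECmax control wells for no effect and buffer only wells for full effect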
TRPC4/MOR mod: TRPC4 modulation by TRPC6 hit compounds, confirmation, selectivity assay for TRPC6 modulator project, cell-based, HEK293 TRPC4/mu-opioid, membrane potential dye, mouse. percent change from control (negative = decrease, positive = increase), % at 10 µM. actives 69% (n = 2,400). membrane potential fluorescence. shares compounds with TRPC6 inhibitor. AID 488927, 2010;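 active = membrane potential signal moved up or down beyond 5 SD of buffer control wells, in both duplicate plates, actives on both sides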;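 also: plate controls were assay buffer wells for no effect and DAMGO maximal-effect wells for full effect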
TRPC4 ctr inh 2: second check of whether TRPC6 modulators also affect mouse TRPC4; inhibition, % at 10 µM; shares compounds with TRPC6 inhibitor; HEK293 TRPC4/mu-opioid, membrane potential dye fluorescence; stimulated with maximal-effect DAMGO; actives 55% (n = 2,400);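 active = drop in membrane potential signal beyond 5 SD of the control wells in both duplicate plates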;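 also: TRPC4 counter screen for TRPC6 hits run under conditions tuned for TRPC6 not TRPC4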
TRPC6 block conf: mouse TRPC6 channel inhibitors, confirmation, HEK293 cells, membrane potential dye, duplicate; shares compounds with TRPC6 inhibitor; ACh-evoked depolarization; inhibition, % at 10 µM; actives 43% (n = 3,300); AID 488960, 2010;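 active = fluorescence ratio falls more than 5 SD below the full-stimulation control mean, in both duplicate runs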;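 also: integrated fluorescence ratio of peak minus minimum over baseline after agonist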
TRPC6 act conf: mouse TRPC6 channel activators, confirmation, HEK293 cells, membrane potential dye, duplicate; shares compounds with TRPC6 inhibitor; HEK293-TRPC6 membrane potential dye fluorescence, FDSS; activation, % at 10 µM; actives 11% (n = 2,800); AID 488961, 2010;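 active = ratio signal rise beyond 5 SD above unstimulated control wells' mean, seen in both duplicate runs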;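 also: plate controls were buffer EC0 wells for no effect and acetylcholine ECmax response for full effect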
An asterisk follows results filed as active; i = inactive; / = no result given; + = active, no number. Sampled rows, rich in hits. Any-hit rate of the full collection: about 2.3%.

SMILES	TRPC4 PAM	TRPC4 block	TRPC6 activator	TRPC6 inhibitor	TRPC4 agonist	HEK293 MPD ctr-2	HEK293 MPD ctr 2-2	TRPC4/MOR mod	TRPC4 ctr inh 2	TRPC6 block conf	TRPC6 act conf	others
CCOc1cccc2c1OC(c1cc(OC)c(OC)c(OC)c1)N1N=C(c3ccc(C)o3)CC21 (stereo not given)	i	i	i	i	i	/	/	/	/	/	/
CCOC(=O)C(=NCCOC)NNc1cc(Cl)ccc1Cl	i	i	i	i	i	/	/	/	/	/	/
CCOCCCn1c(=N)c(C(N)=S)cc2c(=O)n3cccc(C)c3nc21	i	i	i	-8.93*	i	/	/	/	/	i	i	TRPC4 spec 2=i;TRPC4 spec=i;HEK293 MPD ctr 2-1=26.5%*;HEK293 MPD ctr-1=-196.5%*
CC(C)NC(=O)c1ccc2c(=O)n(C3CCCC3)c(=S)[nH]c2c1	i	i	i	i	i	/	/	/	/	/	/
Cc1sc(NC(=O)c2ccccc2)c(C(=O)NCCN(C)C)c1C	i	i	i	-11.4*	148*	-161.0%*	i	-31.0%*	74.0%*	62.0%*	i
O=C(c1ccc(C(=O)N2CCCc3ccccc32)s1)N1CCCc2ccccc21	i	i	i	-6.61*	i	/	/	/	/	i	/	TRPC4 spec 2=i;TRPC4 spec=3.9%*;HEK293 MPD ctr 2-1=i;HEK293 MPD ctr-1=3.6%*
CCN(CC)CCNC(=O)c1ccc(NC(=O)c2ccccc2-c2ccc(C(F)(F)F)cc2)cc1	i	i	i	i	i	/	/	/	/	/	/
CCCCOc1ccc(Br)cc1/C(C)=N/NC1=NCCN1	i	i	i	-7.29*	i	/	/	/	/	i	i	TRPC4 spec 2=27.0%*;TRPC4 spec=14.8%*;HEK293 MPD ctr 2-1=233.0%*;HEK293 MPD ctr-1=8.4%*
CCOc1ccc(-c2nc(CSCC(=O)NC3CC3)c(C)o2)cc1	i	i	i	i	i	/	/	/	/	/	/
Clc1ccccc1N1CCN(Cc2c[nH]c3ccccc23)CC1	i	i	i	i	i	/	/	/	/	/	/
O=C(NCc1ccccn1)C1CC(c2ccccc2O)=NO1 (stereo not given)	i	i	i	-5.36*	i	i	i	i	i	i	i
COc1ccc(C(C)=O)cc1COC(=O)CSCC(=O)Nc1ccc(C)cc1	i	i	i	i	i	/	/	/	/	/	/
CCOC(=O)N1CCN(C(=O)COC(=O)C2CCN(S(=O)(=O)c3c(Cl)cccc3Cl)CC2)CC1	i	i	i	i	i	/	/	/	/	/	/
O=C1C(=O)N(Cc2cccnc2)C(c2cccc([N+](=O)[O-])c2)/C1=C(/O)c1ccc2c(c1)OCO2 (stereo not given)	i	i	i	i	i	/	/	/	/	/	/
CCCc1ncc(C(O)(c2ccccc2)c2ccccc2)n1C	i	i	i	-8.76*	i	/	/	/	/	57.6%*	/	TRPC4 spec 2=i;TRPC4 spec=21.8%*;HEK293 MPD ctr 2-1=i;HEK293 MPD ctr-1=15.5%*
CC1CCN(CCCNc2cc(NCCO)c([N+](=O)[O-])c3nonc23)CC1	i	i	i	-7.2*	i	/	/	/	/	56.8%*	i	TRPC4 spec 2=i;TRPC4 spec=-28.8%*;HEK293 MPD ctr 2-1=35.5%*;HEK293 MPD ctr-1=-454.0%*
O=C(CSc1ccc2nnc(-c3ccccn3)n2n1)Nc1ccccc1F	i	i	i	i	i	/	/	/	/	/	/
O=C(c1ccc(OC2CCN(Cc3ccccc3C(F)(F)F)CC2)cc1)N1CCCCC1	i	i	i	i	i	/	/	/	/	/	/
Cc1cccnc1NC(=O)c1c(O)c2ccccc2n(C)c1=O	i	i	i	-6.92*	i	/	/	/	/	i	i	TRPC4 spec 2=i;TRPC4 spec=-13.0%*;HEK293 MPD ctr 2-1=i;HEK293 MPD ctr-1=-144.5%*
Clc1ccc2c(N3CCCC3)ccnc2c1	i	-6*	i	-9.04*	i	/	/	/	/	64.5%*	i	TRPC4 spec 2=75.5%*;TRPC4 spec=-24.6%*;HEK293 MPD ctr 2-1=37.0%*;HEK293 MPD ctr-1=-478.0%*
Cc1cc(C)n2[nH]c(=O)c(N=Nc3ccccc3)c2n1	i	i	i	-7.42*	i	/	/	/	/	i	i	TRPC4 spec 2=i;TRPC4 spec=-24.3%*;HEK293 MPD ctr 2-1=i;HEK293 MPD ctr-1=-388.0%*
Cc1ccc(-c2nnc(SCC(=O)N(CC(C)C)c3c(N)n(Cc4ccccc4)c(=O)[nH]c3=O)n2N)cc1	i	i	i	i	i	/	/	/	/	/	/
